In ChEMBL document CHEMBL2385032, “Dual-functional abeo-taxane derivatives destabilizing microtubule equilibrium and inhibiting NF-κB activation” (2013):
Activity calls are given as the source filed them. No cut-off for these calls is given here.

What was measured:
LOX IMVI = experiment: Cytotoxicity against human LOXIMVI cells; assay type: functional
MOLT-4 = experiment: Cytotoxicity against human MOLT4 cells; assay type: functional
How it was run: (§1)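 NCI-60 human tumor cell line screen run by standard NCI protocol: single-dose prescreen at 10 μM, then multi-dose testing of compounds giving over 50% growth inhibition; GI50 = concentration for 50% growth inhibition.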

T47D = experiment: Cytotoxicity against human T47D cells; assay type: functional; how it was run: as §1
HCT-116 = experiment: Cytotoxicity against human HCT116 cells; assay type: functional; how it was run: as §1
DU-145 = experiment: Cytotoxicity against human DU145 cells; assay type: functional; how it was run: as §1
SNB-19 = experiment: Cytotoxicity against human SNB19 cells; assay type: functional; how it was run: as §1
NCI-H322M = experiment: Cytotoxicity against human NCI-H322M cells; assay type: functional; how it was run: as §1
RXF 393 = experiment: Cytotoxicity against human RXF393 cells; assay type: functional; how it was run: as §1
OVCAR-3 = experiment: Cytotoxicity against human OVCAR3 cells; assay type: functional; how it was run: as §1
Tubulin (Homo sapiens) = Tubulin (Homo sapiens) (UniProt P68371+Q9H4B7+P0DPH7+P68366+Q13509+Q71U36+P04350+Q3ZCM7+P07437+P68363+Q9BQE3+Q6PEY2+Q13885+Q9BVA1+Q9BUF5); experiment: Induction of tubulin (unknown origin) polymerization at 30 uM by fluorescence assay; assay type: protein-complex assay
How it was run: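 Cell-free tubulin polymerization kit; tubulin mixed with DMSO control, 500 μM CaCl2, 3 μM paclitaxel or test compounds at 15 or 30 μM; polymerization followed kinetically by fluorescence, excitation 340 nm, emission 420 nm, in a temperature-regulated fluorimeter. Three independent experiments in triplicate.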

HEK-293T = experiment: Inhibition of TNF-alpha induced NF-kapppaB activation in HEK293T cells at 1.25 to 5 uM incubated 1 hr prior to TNF-alpha addition measured after 18 hrs by luciferase reporter gene assay; assay type: cell-based; settings: Homo sapiens

SMILES | GI50 (LOX IMVI) | GI50 (MOLT-4) | GI50 (T47D) | GI50 (HCT-116) | GI50 (DU-145) | GI50 (SNB-19) | GI50 (NCI-H322M) | GI50 (RXF 393) | GI50 (OVCAR-3) | Activity (Tubulin (Homo sapiens)) | inhibition (HEK-293T)
C=C1[C@@H](OC(=O)[C@@H](O)[C@H](NC(=O)OC(C)(C)C)c2ccccc2)C[C@H](OC(C)=O)[C@@]2(C)[C@@H](OC(C)=O)[C@H](OC(=O)c3ccccc3)C3=C(C)[C@@H](O)C[C@@]3(C(C)(C)O)[C@@H](OC(C)=O)[C@H]12 | > 100 µM | 83.3 µM | > 100 µM | 45.2 µM | 72.4 µM | > 100 µM | > 100 µM | 26.6 µM | 28.4 µM |  | 
C=C1C(=O)C=C[C@@]2(C)[C@@H](OC(C)=O)[C@H](OC(=O)c3ccccc3)C3=C(C)[C@@H](OC(=O)[C@H](O)[C@@H](NC(=O)c4ccccc4)c4ccccc4)C[C@@]3(C(C)(C)O)[C@@H](OC(C)=O)[C@H]12 | 1.57 µM | 2.48 µM | 1.7 µM | 0.77 µM | 1.66 µM | 15.3 µM | 4.69 µM | 0.52 µM | 1.33 µM |  | 
CC(=O)O[C@H]1C[C@H]2OC[C@@]2(OC(C)=O)[C@H]2[C@H](OC(C)=O)[C@]3(C(C)(C)O)C[C@H](OC(=O)[C@H](O)[C@@H](NC(=O)OC(C)(C)C)c4ccccc4)C(C)=C3[C@@H](OC(=O)c3ccccc3)[C@H](OC(C)=O)[C@]12C | 21.4 µM | 42.7 µM | 38.9 µM | 16.2 µM | 21.4 µM | 33.1 µM | 50.1 µM | 12.6 µM | 15.5 µM | Active | inactive
C=C1C(=O)O[C@@H]2C3O[C@]3(C)CC/C=C(\C)CC[C@@H]12 (stereo partly specified) |  | 15.8 µM |  | 10 µM |  | 63.1 µM | 19.9 µM | 12.6 µM | 19.9 µM |  | Active
